Values after ≈ are worked out from the molar mass of the structure shown. Active and inactive are the calls of the source. No cut-off for these calls is given here.
Assays:
Staphylococcus aureus [1] = experiment: Antibacterial activity against Staphylococcus aureus ATCC 25923 assessed as inhibition zone after 18 hrs by disk diffusion method; assay type: functional, organism-based
Procedure, shortened: (§1)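 Samples were prepared at 10 mg/mL in water, and 50 µL was applied to 8 mm paper disks. Disks were placed on Mueller-Hinton agar in 9 cm dishes, pre-inoculated with a suspension made from one colony in distilled water. Plates were incubated 18 h at 37 °C, then the inhibition zone was measured.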

Enterococcus faecalis [2] = experiment: Antibacterial activity against Enterococcus faecalis ATCC 29212 assessed as inhibition zone after 18 hrs by disk diffusion method; assay type: functional, organism-based; procedure, shortened: as §1
Escherichia coli [3] = experiment: Antibacterial activity against Escherichia coli ATCC 25922 assessed as inhibition zone after 18 hrs by disk diffusion method; assay type: functional, organism-based; procedure, shortened: as §1
Pseudomonas aeruginosa [4] = experiment: Antibacterial activity against Pseudomonas aeruginosa ATCC 27853 assessed as inhibition zone after 18 hrs by disk diffusion method; assay type: functional, organism-based; procedure, shortened: as §1
Enterococcus faecalis [5] = experiment: Antibacterial activity against Enterococcus faecalis ATCC 29212 assessed as clear zone after 18 hrs by TLC bioautography; assay type: functional, organism-based
Procedure, shortened: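 After the TLC run, the solvent was evaporated. Plates were overlaid with Mueller-Hinton agar seeded with bacteria in nutrient broth and incubated 18 h at 37 °C in a humidified chamber. They were then sprayed with p-iodonitrotetrazolium bromide (2 mg/mL) and incubated 2 h. Clear zones were scored as antibacterial activity.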

Escherichia coli [6] = experiment: Antibacterial activity against Escherichia coli assessed as growth inhibition by liquid microdilution assay; assay type: functional
Procedure, shortened: (§2)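 MIC was determined by liquid broth microdilution growth inhibition against standard strains.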

Pseudomonas aeruginosa [7] = experiment: Antibacterial activity against Pseudomonas aeruginosa as growth inhibition by liquid microdilution assay; assay type: functional; procedure, shortened: as §2
Staphylococcus aureus [8] = experiment: Antibacterial activity against Staphylococcus aureus assessed as growth inhibition by liquid microdilution assay; assay type: functional; procedure, shortened: as §2
Enterococcus faecalis [9] = experiment: Antibacterial activity against Enterococcus faecalis assessed as growth inhibition by liquid microdilution assay; assay type: functional; procedure, shortened: as §2

| MIC (Escherichia coli [6]) | MIC (Pseudomonas aeruginosa [7]) | MIC (Staphylococcus aureus [8]) | MIC (Enterococcus faecalis [9]) | SMILES | inhibition (Staphylococcus aureus [1]) | inhibition (Enterococcus faecalis [2]) | inhibition (Escherichia coli [3]) | inhibition (Pseudomonas aeruginosa [4]) | inhibition (Enterococcus faecalis [5]) |
| --- | --- | --- | --- | --- | --- | --- | --- | --- | --- |
| – | – | – | – | C[C@H]1[C@H](C)CC[C@]2(C(=O)OC3O[C@H](CO)[C@@H](O)[C@H](O)[C@H]3O[C@@H]3O[C@@H](C)[C@H](O)[C@@H](O)[C@H]3O)CC[C@]3(C)C(=CC[C@@H]4[C@@]5(C)C[C@@H](O)[C@H](O[C@@H]6O[C@H](CO)[C@@H](O)[C@H](O)[C@H]6O)[C@@](C)(CO)[C@@H]5CC[C@]43C)[C@H]12 (stereo partly drawn) | Active | Active | Active | Active | Active |
| > 128 µg/mL | > 128 µg/mL | 128 µg/mL | 16 µg/mL | C[C@H]1[C@H](C)CC[C@]2(C(=O)O)CC[C@]3(C)C(=CC[C@@H]4[C@@]5(C)CC[C@H](O)C(C)(C)[C@@H]5CC[C@]43C)[C@H]12 [URSOLIC ACID] | – | – | – | – | – |
| > 128 µg/mL | > 128 µg/mL | 64 µg/mL | 64 µg/mL | CC1(C)CC[C@]2(C(=O)O)CC[C@]3(C)C(=CC[C@@H]4[C@@]5(C)C[C@@H](O)[C@H](O)[C@@](C)(CO)[C@@H]5CC[C@]43C)[C@@H]2C1 [ARJUNOLIC ACID] | – | – | – | – | – |
| > 128 µg/mL | > 128 µg/mL | > 128 µg/mL | 16 µg/mL | CC1(C)CC[C@]2(C(=O)O)CC[C@]3(C)C(=CC[C@@H]4[C@@]5(C)CC[C@H](O)C(C)(C)[C@@H]5CC[C@]43C)[C@@H]2C1 [OLEANOLIC_ACID] | – | – | – | – | – |
| – | – | – | – | C[C@@H]1O[C@@H](O[C@H]2[C@H](OC(=O)[C@]34CCC(C)(C)C[C@H]3C3=CC[C@@H]5[C@@]6(C)C[C@@H](O)[C@H](O[C@@H]7O[C@H](CO)[C@@H](O)[C@H](O)[C@H]7O)C(C)(C)[C@@H]6CC[C@@]5(C)[C@]3(C)CC4)O[C@H](CO)[C@@H](O)[C@@H]2O)[C@H](O)[C@H](O)[C@H]1O | Active | Active | Active | Active | Active |
| > 128 µg/mL | > 128 µg/mL | 64 µg/mL | 16 µg/mL | CC1(C)CC[C@]2(C(=O)O)CC[C@]3(C)C(=CC[C@@H]4[C@@]5(C)C[C@@H](O)[C@H](O)C(C)(C)[C@@H]5CC[C@]43C)[C@@H]2C1 [MASLINIC ACID] | – | – | – | – | – |
| – | – | – | – | C[C@@H]1O[C@@H](O[C@H]2C(OC(=O)[C@]34CCC(C)(C)C[C@H]3C3=CC[C@@H]5[C@@]6(C)C[C@@H](O)[C@H](O[C@@H]7O[C@H](CO)[C@@H](O)[C@H](O)[C@H]7O)[C@@](C)(CO)[C@@H]6CC[C@@]5(C)[C@]3(C)CC4)O[C@H](CO)[C@@H](O)[C@@H]2O)[C@H](O)[C@H](O)[C@H]1O (stereo partly drawn) | Active | Active | Active | Active | Active |
| > 128 µg/mL | > 128 µg/mL | > 128 µg/mL | 128 µg/mL | C[C@H]1[C@H](C)CC[C@]2(C(=O)O)CC[C@]3(C)C(=CC[C@@H]4[C@@]5(C)C[C@@H](O)[C@H](O)[C@@](C)(CO)[C@@H]5CC[C@]43C)[C@H]12 [ASIATIC ACID] | – | – | – | – | – |

| SMILES | MIC (Escherichia coli [6]) | MIC (Pseudomonas aeruginosa [7]) | MIC (Staphylococcus aureus [8]) | MIC (Enterococcus faecalis [9]) | inhibition (Staphylococcus aureus [1]) | inhibition (Enterococcus faecalis [2]) | inhibition (Escherichia coli [3]) | inhibition (Pseudomonas aeruginosa [4]) | inhibition (Enterococcus faecalis [5]) |
| --- | --- | --- | --- | --- | --- | --- | --- | --- | --- |
| CC(C)(O/N=C(\C(=O)N[C@@H]1C(=O)N2C(C(=O)[O-])=C(C[n+]3ccccc3)CS[C@H]12)c1csc(N)n1)C(=O)O [CEFTAZIDIME] | 10 µg/mL | 10 µg/mL (≈ 18.3 µM) | – | – | – | – | – | – | – |
| C[C@H]1[C@H](C)CC[C@]2(C(=O)O)CC[C@]3(C)C(=CC[C@@H]4[C@@]5(C)C[C@@H](O)[C@H](O)C(C)(C)[C@@H]5CC[C@]43C)[C@H]12 [COROSOLIC ACID] | > 128 µg/mL | > 128 µg/mL | 32 µg/mL | 32 µg/mL | – | – | – | – | – |
| CN[C@H](CC(C)C)C(=O)N[C@H]1C(=O)N[C@@H](CC(N)=O)C(=O)N[C@H]2C(=O)N[C@H]3C(=O)N[C@H](C(=O)N[C@H](C(=O)O)c4cc(O)cc(O)c4-c4cc3ccc4O)[C@H](O)c3ccc(c(Cl)c3)Oc3cc2cc(c3O[C@@H]2O[C@H](CO)[C@@H](O)[C@H](O)[C@H]2O[C@H]2C[C@](C)(N)[C@H](O)[C@H](C)O2)Oc2ccc(cc2Cl)[C@H]1O [VANCOMYCIN] | – | – | 2.5 µg/mL | 2.5 µg/mL | – | – | – | – | – |

— ChEMBL document CHEMBL1687891, “Triterpenoid saponins from Symplocos lancifolia” (2011)
